DENV2 CPE: protects cells from dengue virus 2 cytopathic effect; DENV2-infected cells, cytopathic effect rescue, plate reader; CPE inhibition, % at 9.99 µM; 350,000 tested, 1.7% active; AID 651640; in the data active means CPE inhibition above about 20%, passing the limit was not always enough; tested in BHK-21 cells;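 further: 0% = median of neutral control wells and 100% = median of positive control wells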
ERp5 block: blocks human ERp5 reductase activity on insulin. Q15084. ERp5 insulin aggregation, absorbance 650 nm, 90 min. inhibition, % at 9.99 µM. 350,000 tested, 0.05% active. AID 651711;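 active means mean replicate inhibition above about 25%, with every replicate also reaching it, limit read from the data, passing the limit was not always enough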
Target sequence (Q15084 whole entry, looked up): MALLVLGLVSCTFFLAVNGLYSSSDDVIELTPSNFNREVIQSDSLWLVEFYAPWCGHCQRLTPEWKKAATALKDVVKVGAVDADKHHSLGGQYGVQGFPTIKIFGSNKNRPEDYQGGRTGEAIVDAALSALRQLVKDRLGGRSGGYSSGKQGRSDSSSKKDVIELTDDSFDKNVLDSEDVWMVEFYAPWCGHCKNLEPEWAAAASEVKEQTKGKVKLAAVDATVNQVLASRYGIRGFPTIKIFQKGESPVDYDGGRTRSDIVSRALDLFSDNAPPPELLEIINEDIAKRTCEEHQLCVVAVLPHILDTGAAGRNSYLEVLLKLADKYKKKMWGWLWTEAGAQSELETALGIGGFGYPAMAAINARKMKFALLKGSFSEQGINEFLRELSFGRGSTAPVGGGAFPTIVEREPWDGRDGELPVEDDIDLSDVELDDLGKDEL
F508del corr: correctors of CFTR F508del function in bronchial epithelial cells; CFBE cells, YFP halide quenching; stimulated with forskolin plus potentiator P3; % fluorescence drop versus neutral controls; activity (quench increase), % at 7.58 µM; 350,000 tested, 0.36% active;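 active means mean added fluorescence quench of at least 8% versus neutral control, with both replicates also reaching 8%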;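 further: cells transiently co-express mutant CFTR-F508del with the halide-sensitive YFP; corrector assay measuring rescue of mutant channel to the surface after 24 h compound exposure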
Statin myotox sup: protects C2C12 myotubes from simvastatin toxicity; ATP luminescence, 48 h; scaled: DMSO 0, geranylgeraniol control 100; rescue of ATP level, % at 7.49 µM; 330,000 tested, 0.78% active;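 active means mean ATP rescue above about 67%, or every replicate alone reaching that limit, limit read from the data, passing the limit was not always enough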;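 further: myotubes were challenged with 10 µM simvastatin during compound exposure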
Cneo AK release: causes C. neoformans cell lysis | adenylate kinase release luminescence, 4 h; normalised: neutral wells 0, clomiphene wells 100 | lysis activity, % at 15 µM | 360,000 tested, 0.2% active | AID 651654;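 active means mean lysis activity across replicates of at least 80%, whatever share of replicates individually reach that level; inactive means mean lysis activity below 80%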
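Assay system: C. neoformans cells. Amount: yeast cell density of 5 × 10^6 cells/mL. Technique: AK luminescence. Buffer or medium: YPD. Times: static 4 h at 37 °C with compound, 1 h detection. Dosing: single-point compound dose. Read-out: lysis from increased AK signal.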
PDI inh: inhibitors of human protein disulfide isomerase | PDI insulin aggregation turbidity, A650, 90 min | inhibition, % at 10 µM | 350,000 tested, 0.052% active;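 active means mean inhibition across replicates of 30% or more, whatever share of single replicates reach that level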
* hit, by the source's call; / = no result shown. This is a sample that favours compounds with a hit; in the whole collection about 2.3% have one here.

SMILES | DENV2 CPE | ERp5 block | F508del corr | Statin myotox sup | Cneo AK release | PDI inh
CC(C)NC(=O)N(C)C[C@H]1Oc2ccc(NC(=O)CCCCCC(=O)Nc3ccccc3N)cc2CC(=O)N([C@@H](C)CO)C[C@@H]1C | -7 | -6 | -2 | -23 | 41 | /
COCC(=O)N1CC[C@@H]2[C@H](CO)Nc3ccc(-c4ccc(C#N)cc4)cc3[C@@H]21 | -7 | / | -2 | 8 | -17 | /
C[C@]12C(=O)N(c3ccccc3)C(=O)N1[C@H]1c3ccccc3OC[C@@H]1[C@H]2c1ccccc1 | 7 | -2 | 3 | 8 | -1 | -3
O=C(C[C@@H]1CC[C@@H]2[C@H](COC[C@H](O)CN2Cc2ccc(Oc3ccccc3)cc2)O1)N1CCN(c2ccccc2)CC1 | 1 | -8 | 8.9* | 41 | 4 | /
O=C(NCc1ccco1)C(c1ccc(F)cc1)N(CC1CCCO1)C(=O)Cn1nnc2ccccc21 (stereo not given) | / | / | / | 89* | 5 | -8
C=CCNC(=O)c1cccn1-c1ccsc1C(=O)OC | / | / | / | 91* | 3 | -2
C[C@H]1CN([C@@H](C)CO)C(=O)c2cccc(NC(=O)Nc3ccccc3)c2O[C@H]1CN(C)Cc1ccncc1 | -5 | -5 | -2 | 22 | 55 | /
C/C=C/c1ccc([C@@H]2[C@@H](CNC(=O)C3CC3)N(C(=O)CC)[C@H]2CO)cc1 | 26* | 6 | -3 | 1 | 93* | /
COc1ccccc1NC(=O)N[C@H]1CC[C@@H](CC(=O)N[C@H](C)c2ccccc2)O[C@H]1CO | 10 | 9 | -1 | 4 | -10 | /
Cc1ccc(NS(=O)(=O)c2ccc(C)c(C(=O)N3CCN(C)CC3)c2)cc1 | / | / | / | 123* | -1 | -2
Cc1ccc(N=C2NC(=O)/C(=C/c3cccnc3)S2)c(C)c1 | 6 | 1 | 1 | / | / | -2
COc1ccccc1C#Cc1ccc2c(c1)O[C@@H](CN(C)Cc1cccnc1)[C@H](C)CN([C@@H](C)CO)S2(=O)=O | 2 | 1 | 9.5* | -27 | -3 | /
O=C1C(=O)N(Cc2cccnc2)C(c2ccccn2)/C1=C(/O)c1ccccc1 (stereo not given) | / | / | / | 135* | 0 | -1
O=C(C[C@H]1C[C@@H]2c3cc(NC(=O)Nc4ccccc4F)ccc3O[C@@H]2[C@@H](CO)O1)NCc1ccncc1 | 8 | 14 | 2 | 2 | 2 | /
O=C1CN(S(=O)(=O)Cc2ccccc2)C[C@H]2[C@@H](c3ccc(C#Cc4ccccc4)cc3)[C@@H](CO)N12 | 3 | 5 | 7 | / | / | /
Cn1nc(C(=O)NC2CCCCC2)c2c1-c1ccccc1SC2 | 4 | 1 | 2 | -47 | 2 | /
CC(C)NC(=O)Nc1cccc2c1O[C@H](CN(C)S(=O)(=O)c1cn(C)cn1)[C@@H](C)CN([C@H](C)CO)C2=O | 4 | 9 | 1 | / | 2 | /
CC(C)c1ccc(/C=N/N2CCN(c3ccccn3)CC2)cc1 | 47* | 5 | 0 | / | -6 | 1
Cc1noc(C)c1S(=O)(=O)Nc1ccc2c(c1)C(=O)N([C@H](C)CO)C[C@H](C)[C@@H](CN(C)Cc1ccc3c(c1)OCO3)O2 | 9 | 2 | 1 | 3 | -5 | /
CS(=O)(=O)N1CCC(Oc2ccccc2C(=O)NC2CCOC2)CC1 (stereo not given) | 5 | 7 | 6 | / | / | -3
Cc1ccc(C(C#N)c2ccc(Cl)nn2)cc1 (stereo not given) | 3 | 2 | -1 | / | / | -2
CCOC(=O)C1CCN(S(=O)(=O)c2cc(Br)cc3c2N(C(C)=O)C(C)C3)CC1 (stereo not given) | / | / | / | 88* | 0 | 2
COC(=O)c1ccc2nc(-c3ccco3)c(Cc3ccccc3)n2c1 | 5 | -2 | -3 | 83* | 0 | /
Cc1cccc(/C=N/NC(=O)c2cc(C)nc3ccccc23)n1 | 10 | 4 | 5 | -4 | 5 | -3
CCOC(=O)N1CCC(NCCNC(=O)c2ccc(F)c(F)c2)CC1 | 21* | 3 | 0 | 0 | -1 | -2
O=C(NN=Cc1c(O)ccc2ccccc12)c1ccc2c(c1)OCO2 | -6 | 3 | 3 | -19 | -2 | 7
CC(C)NC(=O)Nc1ccc2c(c1)C(=O)N([C@@H](C)CO)C[C@@H](C)[C@@H](CN(C)S(=O)(=O)c1cn(C)cn1)O2 | -5 | 1 | 2 | / | -1 | /
CCOc1ccc(/C=N/NC(=O)c2ccccc2O)cc1CN1CC2CC(C1)c1cccc(=O)n1C2 (stereo not given) | 58* | -4 | -1 | 0 | -1 | /

Screening data deposited in PubChem by Broad Institute.
